# Experimental data reported in ChEMBL document CHEMBL1177725, “6-(3,4-dichlorophenyl)-1-[(methyloxy)methyl]-3-azabicyclo[4.1.0]heptane: a new potent and selective triple reuptake inhibitor” (J Med Chem, 2010).
# Activity calls are given as the source filed them. The rule behind the calls is not given here.
# Tests used:
# Rattus norvegicus [1] = experiment: Increase of extracellular dopamine level in CD rat medial prefrontal cortex at 3 mg/kg, ip measured up to 180 mins by microdialysis method; type: functional, organism-based; parameters: dose 3 mg/kg
# Outline: (§1)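 Probes of 2 or 4 mm were perfused with artificial CSF at 1.1 μL/min for 2 h, then dosing was 3 mg/kg ip. Dialysate was collected every 20 min into oxalic acid. NE, DA and 5-HT were measured by HPLC with electrochemical detection and expressed as percent of the mean of three basal samples.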
# Mus musculus [2] = experiment: Antidepressant like activity in mouse assessed as reduction of immobility time at 3 to 30 mg/kg, po administered 2 hrs before test measured during final 4 mins of the 6 mins session by forced swimming test; type: functional, organism-based
# Rattus norvegicus [3] = experiment: Increase of extracellular norepinephrine level in CD rat nucleus accumbens at 3 mg/kg, ip measured up to 180 mins by microdialysis method; type: functional, organism-based; parameters: dose 3 mg/kg; outline: as §1
# Mus musculus [4] = experiment: Potentiation of 5-hydroxytryptophan-induced stereotypic behavior in po dosed mouse administered 2 hrs before 5-hydroxytryptophan challenge measured for 30 mins; type: functional, organism-based
# Outline: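 Mice got oral drug 120 min before an ip 5-HTP challenge (100 mg/kg), then sat singly in a perspex box for scoring of stereotyped behaviour. Oral doses were 3, 10 and 30 mg/kg.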
# Rattus norvegicus [5] = experiment: Increase of extracellular serotonin level in CD rat nucleus accumbens at 3 mg/kg, ip measured up to 180 mins by microdialysis method; type: functional, organism-based; parameters: dose 3 mg/kg; outline: as §1
# Rattus norvegicus [6] = experiment: Increase of extracellular norepinephrine level in CD rat medial prefrontal cortex at 3 mg/kg, ip measured up to 180 mins by microdialysis method; type: functional, organism-based; parameters: dose 3 mg/kg; outline: as §1
# Rattus norvegicus [7] = experiment: Increase of extracellular dopamine level in CD rat nucleus accumbens at 3 mg/kg, ip measured up to 180 mins by microdialysis method; type: functional, organism-based; parameters: dose 3 mg/kg; outline: as §1
# Rattus norvegicus [8] = experiment: Increase of extracellular serotonin level in CD rat medial […] at 3 mg/kg, ip measured up to 180 mins by microdialysis method; type: functional, organism-based; parameters: dose 3 mg/kg; outline: as §1
# Rattus norvegicus [9] = experiment: Ex vivo SERT occupancy in Sprague-Dawley rat cortex at 10 mg/kg, po after 1 hr by autoradiography; type: functional
# Outline: (§2)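 Oral dosing in rats. SERT occupancy was taken from [3H]citalopram binding to brain cortex prepared 1 h after administration.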
# Rattus norvegicus [10] = experiment: Ex vivo SERT occupancy in Sprague-Dawley rat cortex at 1 mg/kg, po after 1 hr by autoradiography; type: functional; outline: as §2
# Rattus norvegicus [11] = experiment: Ex vivo SERT occupancy in Sprague-Dawley rat cortex at 20 mg/kg, po after 1 hr by autoradiography; type: functional; outline: as §2
# [12] = target: T1, Sodium-dependent noradrenaline transporter (Homo sapiens, UniProt P23975); experiment: Displacement of [N-methyl-3H]nisoxetine from human recombinant NET expressed in pig LLCPK cells after 2 hrs by liquid scintillation counting; type: cell-based
# T1 sequence (P23975 whole entry): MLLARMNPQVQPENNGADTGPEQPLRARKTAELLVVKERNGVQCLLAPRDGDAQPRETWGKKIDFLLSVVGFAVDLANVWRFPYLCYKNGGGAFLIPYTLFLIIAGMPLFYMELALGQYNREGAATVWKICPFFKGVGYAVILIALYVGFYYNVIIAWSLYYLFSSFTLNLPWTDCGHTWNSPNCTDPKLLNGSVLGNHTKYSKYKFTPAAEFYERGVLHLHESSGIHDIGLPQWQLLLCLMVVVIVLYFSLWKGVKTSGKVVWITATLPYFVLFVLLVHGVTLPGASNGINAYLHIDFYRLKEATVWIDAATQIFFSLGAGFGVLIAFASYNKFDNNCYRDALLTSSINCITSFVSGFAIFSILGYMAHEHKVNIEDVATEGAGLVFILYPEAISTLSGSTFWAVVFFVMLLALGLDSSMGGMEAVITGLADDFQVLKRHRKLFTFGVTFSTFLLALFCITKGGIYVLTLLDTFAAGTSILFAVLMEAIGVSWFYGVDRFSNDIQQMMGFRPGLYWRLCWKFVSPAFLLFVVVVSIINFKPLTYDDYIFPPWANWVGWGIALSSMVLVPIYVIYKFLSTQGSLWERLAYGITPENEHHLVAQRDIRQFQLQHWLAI
# [13] = target: T2, Sodium-dependent serotonin transporter (Homo sapiens, UniProt P31645); experiment: Displacement of [N-methyl-3H]citalopram from human recombinant SERT expressed in pig LLCPK cells after 2 hrs by liquid scintillation counting; type: cell-based
# T2 sequence (P31645 whole entry): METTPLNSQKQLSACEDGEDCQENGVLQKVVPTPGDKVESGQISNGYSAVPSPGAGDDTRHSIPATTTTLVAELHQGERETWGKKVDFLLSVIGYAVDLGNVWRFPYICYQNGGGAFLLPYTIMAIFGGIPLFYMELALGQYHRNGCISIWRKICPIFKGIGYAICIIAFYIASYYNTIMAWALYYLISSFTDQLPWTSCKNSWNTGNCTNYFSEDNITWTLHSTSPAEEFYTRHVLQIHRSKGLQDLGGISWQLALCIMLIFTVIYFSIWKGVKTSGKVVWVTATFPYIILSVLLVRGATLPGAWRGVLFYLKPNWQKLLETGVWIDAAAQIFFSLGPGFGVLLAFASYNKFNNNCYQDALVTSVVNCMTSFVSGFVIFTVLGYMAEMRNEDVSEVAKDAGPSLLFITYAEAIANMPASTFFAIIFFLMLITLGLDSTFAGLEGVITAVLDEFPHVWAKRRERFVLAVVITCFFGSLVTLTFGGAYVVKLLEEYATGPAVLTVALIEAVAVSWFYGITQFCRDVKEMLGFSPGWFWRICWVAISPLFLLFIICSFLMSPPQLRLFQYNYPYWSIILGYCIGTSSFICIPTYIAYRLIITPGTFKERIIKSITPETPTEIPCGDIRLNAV
# [14] = target: T2, Sodium-dependent serotonin transporter; experiment: Displacement of [3H]citalopram from human recombinant SERT by SPA
# Outline: (§3)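 SPA binding on BacMam-expressed human transporter membranes (SERT 6, NET 40, DAT 20 μg/mL) with SPA beads (1 mg/mL SERT; 2 mg/mL NET, DAT), 0.02% Pluronic F-127. Radioligands: 3 nM [3H]citalopram (SERT), 10 nM [3H]nisoxetine (NET), 10 nM [3H]WIN-35,428 (DAT). Buffer 20 mM HEPES, 145 mM NaCl, 5 mM KCl, pH 7.4; overnight, room temperature; imager read; four-parameter fit, Cheng-Prusoff pKi.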
# [15] = target: T3, Sodium-dependent dopamine transporter (Homo sapiens, UniProt Q01959); experiment: Inhibition of [3H]dopamine reuptake at human DAT expressed in pig LLCPK cells after 1 hr; type: cell-based
# T3 sequence (Q01959 whole entry): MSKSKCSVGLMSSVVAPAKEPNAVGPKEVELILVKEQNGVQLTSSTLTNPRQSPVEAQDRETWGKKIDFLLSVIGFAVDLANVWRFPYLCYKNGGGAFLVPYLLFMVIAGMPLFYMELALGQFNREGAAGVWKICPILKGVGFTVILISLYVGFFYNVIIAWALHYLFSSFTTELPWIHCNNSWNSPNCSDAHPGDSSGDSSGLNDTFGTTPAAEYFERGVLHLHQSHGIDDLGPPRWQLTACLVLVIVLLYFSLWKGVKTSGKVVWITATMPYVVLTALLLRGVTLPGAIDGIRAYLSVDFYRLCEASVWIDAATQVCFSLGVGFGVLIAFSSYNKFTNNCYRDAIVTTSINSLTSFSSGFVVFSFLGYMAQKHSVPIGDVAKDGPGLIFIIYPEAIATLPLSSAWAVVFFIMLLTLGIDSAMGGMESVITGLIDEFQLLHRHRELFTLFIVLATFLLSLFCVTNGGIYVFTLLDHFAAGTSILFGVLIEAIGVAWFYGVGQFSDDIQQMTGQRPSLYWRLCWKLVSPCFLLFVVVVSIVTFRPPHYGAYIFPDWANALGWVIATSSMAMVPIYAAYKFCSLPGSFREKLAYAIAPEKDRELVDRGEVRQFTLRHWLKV
# Outline: (§4)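 Uptake SPA on stably transfected LLCPK cells with SPA beads (1.5 mg/mL SERT, NET; 2 mg/mL DAT) and 0.02% Pluronic F-127 in 20 mM HEPES, 145 mM NaCl, 5 mM KCl, pH 7.4. Cells/well: SERT 25 000, NET 50 000, DAT 75 000. Started by adding 35 nM [3H]serotonin, 45 nM [3H]noradrenalin or 75 nM [3H]dopamine (solutions added); 1 h, room temperature; four-parameter fit; n = 3.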
# Rattus norvegicus [16] = experiment: Ex vivo SERT occupancy in Sprague-Dawley rat superior coulliculus at 10 mg/kg, po […] by autoradiography; type: functional
# Cytochrome P450 2C9 = Cytochrome P450 2C9 (Homo sapiens, UniProt P11712); experiment: Inhibition of human CYP2C9 after 10 mins; type: ADME
# Sequence of Cytochrome P450 2C9 (P11712 whole entry): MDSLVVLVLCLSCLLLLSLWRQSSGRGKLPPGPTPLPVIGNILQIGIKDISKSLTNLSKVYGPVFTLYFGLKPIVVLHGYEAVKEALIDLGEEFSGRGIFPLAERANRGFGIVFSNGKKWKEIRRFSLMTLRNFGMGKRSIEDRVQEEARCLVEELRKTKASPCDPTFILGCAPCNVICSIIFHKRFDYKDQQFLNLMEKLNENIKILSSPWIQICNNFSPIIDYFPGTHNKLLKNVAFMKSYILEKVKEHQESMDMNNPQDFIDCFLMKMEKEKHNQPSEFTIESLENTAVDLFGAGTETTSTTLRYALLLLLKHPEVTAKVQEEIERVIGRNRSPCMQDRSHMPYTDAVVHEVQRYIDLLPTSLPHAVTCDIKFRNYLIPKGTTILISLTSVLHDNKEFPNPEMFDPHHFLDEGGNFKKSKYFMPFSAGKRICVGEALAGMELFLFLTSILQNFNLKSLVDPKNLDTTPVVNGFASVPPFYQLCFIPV
# Outline: (§5)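 Recombinant human CYP bactosomes (0.1 mg/mL) were pre-incubated 10 min at 37 °C in 50 mM phosphate pH 7.4 with compound (0.1–10 μM) and a fluorogenic substrate. Substrates: ethoxyresorufin 0.5 μM (1A2), FCA 50 μM (2C9), BMC 10 μM (2C19), MMC 10 μM (2D6), DEF 1 μM or 7-BQ 25 μM (3A4). Adding an NADPH-regenerating system started the reaction, and metabolite fluorescence was read over 10 min. The IC50 came from rate as percent of control; miconazole served as positive control, with triplicates.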
# [17] = target: Sodium-dependent noradrenaline transporter (Mus musculus, UniProt O55192); experiment: Displacement of [3H]nisoxetine from NET in mouse brain; type: tissue-based
# [18] = target: T3, Sodium-dependent dopamine transporter; experiment: Displacement of [3H]WIN-35428 from human recombinant DAT by SPA; outline: as §3
# Cytochrome P450 2C19 = Cytochrome P450 2C19 (Homo sapiens, UniProt P33261); experiment: Inhibition of human CYP2C19 after 10 mins; type: ADME; outline: as §5
# Sequence of Cytochrome P450 2C19 (P33261 whole entry): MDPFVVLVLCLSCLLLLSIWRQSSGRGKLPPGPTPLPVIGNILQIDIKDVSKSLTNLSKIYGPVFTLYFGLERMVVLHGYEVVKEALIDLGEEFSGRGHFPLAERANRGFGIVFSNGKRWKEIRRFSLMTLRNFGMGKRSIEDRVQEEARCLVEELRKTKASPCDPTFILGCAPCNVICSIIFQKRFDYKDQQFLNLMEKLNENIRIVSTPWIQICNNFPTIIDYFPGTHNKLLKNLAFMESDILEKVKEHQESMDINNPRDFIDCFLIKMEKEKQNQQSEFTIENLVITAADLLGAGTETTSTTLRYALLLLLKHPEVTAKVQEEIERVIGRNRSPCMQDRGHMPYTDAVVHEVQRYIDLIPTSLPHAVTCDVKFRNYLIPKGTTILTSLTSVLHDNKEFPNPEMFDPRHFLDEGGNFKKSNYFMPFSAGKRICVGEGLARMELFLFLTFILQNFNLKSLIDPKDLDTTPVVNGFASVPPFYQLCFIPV
# Cytochrome P450 1A2 = target: T4, Cytochrome P450 1A2 (Homo sapiens, UniProt P05177); experiment: Inhibition of human CYP1A2 after 10 mins; type: ADME; outline: as §5
# T4 sequence (P05177 whole entry): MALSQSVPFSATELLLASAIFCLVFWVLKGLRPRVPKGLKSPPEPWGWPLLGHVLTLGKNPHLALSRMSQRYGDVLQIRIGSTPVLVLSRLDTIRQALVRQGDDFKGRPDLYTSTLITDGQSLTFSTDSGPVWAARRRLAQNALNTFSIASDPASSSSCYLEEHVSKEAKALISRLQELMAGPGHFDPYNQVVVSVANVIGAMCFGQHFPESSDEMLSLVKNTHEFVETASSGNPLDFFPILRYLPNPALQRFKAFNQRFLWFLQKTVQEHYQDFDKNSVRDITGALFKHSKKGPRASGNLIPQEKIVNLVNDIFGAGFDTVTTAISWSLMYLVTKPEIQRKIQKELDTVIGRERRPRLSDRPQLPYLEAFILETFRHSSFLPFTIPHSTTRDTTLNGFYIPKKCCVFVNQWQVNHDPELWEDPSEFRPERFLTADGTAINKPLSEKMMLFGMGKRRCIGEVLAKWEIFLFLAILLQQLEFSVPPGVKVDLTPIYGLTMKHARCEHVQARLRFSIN
# Rattus norvegicus [19] = experiment: Ex vivo SERT occupancy in Sprague-Dawley rat cortex at 0.3 mg/kg, po after 1 hr by autoradiography; type: functional; outline: as §2
# [20] = Oral bioavailability in rat; type: ADME, organism-based; details: in vivo
# Cytochrome P450 3A4 = Cytochrome P450 3A4 (Homo sapiens, UniProt P08684); experiment: Inhibition of human CYP3A4 after 10 mins; type: ADME; outline: as §5
# [21] = target: T3, Sodium-dependent dopamine transporter; experiment: Displacement of [N-methyl-3H]WIN-35428 from human recombinant DAT expressed in pig LLCPK cells after 2 hrs by liquid scintillation counting; type: cell-based
# [22] = Volume of distribution in rat; type: ADME, organism-based; details: in vivo
# Rattus norvegicus [23] = experiment: Ex vivo SERT occupancy in Sprague-Dawley rat substantia nigra at 10 mg/kg, po […] by autoradiography; type: functional
# Cytochrome P450 2D6 = Cytochrome P450 2D6 (Homo sapiens, UniProt P10635); experiment: Inhibition of human CYP2D6 after 10 mins; type: ADME; outline: as §5
# Sequence of Cytochrome P450 2D6 (P10635 whole entry): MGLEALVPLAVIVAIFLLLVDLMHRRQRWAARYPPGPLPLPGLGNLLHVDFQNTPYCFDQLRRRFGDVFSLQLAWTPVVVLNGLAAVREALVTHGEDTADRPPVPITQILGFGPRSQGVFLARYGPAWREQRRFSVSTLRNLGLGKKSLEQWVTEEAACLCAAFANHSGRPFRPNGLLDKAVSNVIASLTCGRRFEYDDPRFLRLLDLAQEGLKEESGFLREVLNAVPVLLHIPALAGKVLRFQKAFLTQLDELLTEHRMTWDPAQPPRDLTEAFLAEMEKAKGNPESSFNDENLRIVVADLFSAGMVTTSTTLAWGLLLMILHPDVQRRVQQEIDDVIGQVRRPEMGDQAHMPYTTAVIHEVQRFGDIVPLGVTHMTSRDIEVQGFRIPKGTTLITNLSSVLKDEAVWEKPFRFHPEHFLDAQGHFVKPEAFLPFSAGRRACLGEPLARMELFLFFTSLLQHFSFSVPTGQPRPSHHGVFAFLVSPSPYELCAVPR
# Rattus norvegicus [24] = experiment: Ex vivo SERT occupancy in Sprague-Dawley rat striatum at 10 mg/kg, po […] by autoradiography; type: functional
# [25] = target: Sodium-dependent dopamine transporter (Rattus norvegicus, UniProt P23977); experiment: Displacement of [3H]WIN-35428 from DAT in rat striatum after 2 hrs by liquid scintillation counting
# [26] = target: Sodium-dependent serotonin transporter (Rattus norvegicus, UniProt P31652); experiment: Displacement of [3H]-citalopram from SERT in rat cortex after 2 hrs by liquid scintillation counting
# [27] = Ratio of drug level in brain to blood in rat; type: ADME, tissue-based
# Rattus norvegicus [28] = experiment: Ex vivo SERT occupancy in Sprague-Dawley rat cortex at 0.1 mg/kg, po after 1 hr by autoradiography; type: functional
# Rattus norvegicus [29] = experiment: Ex vivo SERT occupancy in Sprague-Dawley rat cortex at 3 mg/kg, po after 1 hr by autoradiography; type: functional; outline: as §2
# Rattus norvegicus [30] = experiment: Ex vivo SERT occupancy in Sprague-Dawley rat dorsal raphe at 10 mg/kg, po […] by autoradiography; type: functional
# [31] = target: T2, Sodium-dependent serotonin transporter; experiment: Inhibition of [3H]serotonin reuptake at human SERT expressed in pig LLCPK cells after 1 hr; type: cell-based; outline: as §4
# Transporter = Transporter (Rattus norvegicus, UniProt Q63380); experiment: Displacement of [3H]nisoxetine from NET in rat hippocampus after 2 hrs by liquid scintillation counting; type: tissue-based
# Sequence of Transporter (Q63380 whole entry): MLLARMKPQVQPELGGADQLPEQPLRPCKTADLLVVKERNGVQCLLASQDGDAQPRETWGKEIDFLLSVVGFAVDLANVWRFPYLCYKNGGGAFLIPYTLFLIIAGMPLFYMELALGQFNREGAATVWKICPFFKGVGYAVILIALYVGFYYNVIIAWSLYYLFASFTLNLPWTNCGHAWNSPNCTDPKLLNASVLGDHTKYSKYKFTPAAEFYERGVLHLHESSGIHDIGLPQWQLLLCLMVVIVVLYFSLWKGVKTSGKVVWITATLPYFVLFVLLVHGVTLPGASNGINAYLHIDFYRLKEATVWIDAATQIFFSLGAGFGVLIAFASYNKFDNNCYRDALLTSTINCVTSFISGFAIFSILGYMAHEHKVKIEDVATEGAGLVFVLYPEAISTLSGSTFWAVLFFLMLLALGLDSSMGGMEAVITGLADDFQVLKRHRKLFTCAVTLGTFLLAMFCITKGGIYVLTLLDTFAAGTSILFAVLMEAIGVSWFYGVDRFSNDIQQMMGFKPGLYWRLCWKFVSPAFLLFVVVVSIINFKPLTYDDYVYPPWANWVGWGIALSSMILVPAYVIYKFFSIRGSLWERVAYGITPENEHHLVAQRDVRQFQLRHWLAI
# Outline: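 Rat hippocampus membranes (40 μg protein/well), competition filtration binding run as for human recombinant NET: 1.5 nM [3H]nisoxetine, test compound added from 100x DMSO solution, 10 μM desipramine for nonspecific binding. Incubated for 2 h at room temperature, filtered on PEI-presoaked GF/B, and washed with ice-cold 0.9% NaCl. Read by scintillation counting; four-parameter logistic pIC50 converted to pKi by Cheng-Prusoff.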
# [32] = target: Sodium-dependent serotonin transporter (Mus musculus, UniProt Q60857); experiment: Displacement of [3H]-citalopram from SERT in mouse cortex after 2 hrs by liquid scintillation counting
# Sequence of Sodium-dependent serotonin transporter (Mus musculus, UniProt Q60857) (Q60857 whole entry): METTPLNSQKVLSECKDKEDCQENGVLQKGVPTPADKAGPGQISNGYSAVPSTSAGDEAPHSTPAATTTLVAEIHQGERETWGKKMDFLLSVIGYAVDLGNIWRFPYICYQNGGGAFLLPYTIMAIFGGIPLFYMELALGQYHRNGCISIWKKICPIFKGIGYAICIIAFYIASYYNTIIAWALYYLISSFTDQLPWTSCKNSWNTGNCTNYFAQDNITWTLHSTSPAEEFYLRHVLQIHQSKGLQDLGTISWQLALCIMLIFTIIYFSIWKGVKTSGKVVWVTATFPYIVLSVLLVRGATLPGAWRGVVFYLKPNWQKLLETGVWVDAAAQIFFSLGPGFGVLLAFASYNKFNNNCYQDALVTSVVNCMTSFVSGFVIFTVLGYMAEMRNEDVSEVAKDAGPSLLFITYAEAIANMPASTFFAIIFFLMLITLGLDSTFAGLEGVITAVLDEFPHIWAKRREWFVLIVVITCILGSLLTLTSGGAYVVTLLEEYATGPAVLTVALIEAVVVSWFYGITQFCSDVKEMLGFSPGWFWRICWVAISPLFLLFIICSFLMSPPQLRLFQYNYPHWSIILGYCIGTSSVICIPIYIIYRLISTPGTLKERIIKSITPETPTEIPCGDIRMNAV
# Outline: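 Mouse cortex membranes (7 μg protein/well) were incubated 2 h at room temperature with [³H]citalopram, added at 0.25 nM. Test compound came from a 100× DMSO solution. Nonspecific binding was defined with 10 μM fluoxetine (final). Bound ligand was collected by filtration on PEI-presoaked GF/B filters, washed with ice-cold 0.9% NaCl and scintillation counted. A four-parameter logistic fit gave pIC50, converted to pKi by Cheng-Prusoff.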
# [33] = target: Sodium-dependent dopamine transporter (Mus musculus, UniProt Q61327); experiment: Displacement of [3H]WIN-35428 from DAT in mouse brain; type: tissue-based
# [34] = Blood clearance in rat; type: ADME, organism-based
# [35] = target: T1, Sodium-dependent noradrenaline transporter; experiment: Inhibition of [3H]noradrenalin reuptake at human NET expressed in pig LLCPK cells after 1 hr; type: cell-based; outline: as §4
# [36] = Half life in rat; type: ADME, organism-based; details: in vivo
# Rattus norvegicus [37] = experiment: Ex vivo SERT occupancy in Sprague-Dawley rat cortex at 0.03 mg/kg, po after 1 hr by autoradiography; type: functional; outline: as §2
# [38] = target: T1, Sodium-dependent noradrenaline transporter; experiment: Displacement of [3H]nisoxetine from human recombinant NET by SPA; outline: as §3
smiles,measurement,setting,value
COC[C@@]12CNCC[C@]1(c1ccc(Cl)c(Cl)c1)C2 (relative stereo; 17),Activity,Rattus norvegicus [1],Active
same,Activity,Mus musculus [2],Active
same,Activity,Rattus norvegicus [3],Active
same,Activity,Mus musculus [4],Dose-dependent effect
same,Activity,Rattus norvegicus [5],Active
same,Activity,Rattus norvegicus [6],Active
same,Activity,Rattus norvegicus [7],Active
same,Activity,Rattus norvegicus [8],Active
COC[C@@]12CNCC[C@]1(c1ccc(Cl)c(Cl)c1)C2 (relative stereo; 17) [GSK1360707],Activity,Rattus norvegicus [9],>=95%
same,Activity,Rattus norvegicus [10],58.2%
same,Activity,Rattus norvegicus [11],98.2%
same,Ki,[12],7.94 nM
same,Ki,[13],0.631 nM
same,Ki,[14],1.05 nM
same,IC50,[15],2 nM
same,Activity,Rattus norvegicus [16],>=95%
same,IC50,Cytochrome P450 2C9,10000 nM
same,Ki,[17],1.58 nM
same,Ki,[18],12 nM
same,IC50,Cytochrome P450 2C19,10000 nM
same,IC50,Cytochrome P450 1A2,10000 nM
same,Activity,Rattus norvegicus [19],36.3%
same,bioavailability,[20],54%
same,IC50,Cytochrome P450 3A4,10000 nM
same,Ki,[21],10 nM
same,Vd,[22],5.8 L/kg
same,Activity,Rattus norvegicus [23],>=95%
same,IC50,Cytochrome P450 2D6,3000 nM
same,Activity,Rattus norvegicus [24],>=95%
same,Ki,[25],10 nM
same,Ki,[26],1.26 nM
same,Kp,[27],6.3
same,Activity,Rattus norvegicus [28],12.6%
same,Activity,Rattus norvegicus [29],82.8%
same,Activity,Rattus norvegicus [30],87.92%
same,IC50,[31],3.98 nM
same,Ki,Transporter,2.51 nM
same,Ki,[32],1.58 nM
same,Ki,[33],10 nM
same,clearance,[34],48 mL/min
same,IC50,[35],2 nM
same,half-life,[36],1.7 h
same,Activity,Rattus norvegicus [37],4.6%
same,Ki,[38],12 nM
